According to ChEMBL document CHEMBL2311397, “Design and synthesis of cyclopropylamide analogues of combretastatin-A4 as novel microtubule-stabilizing agents” (J Med Chem, 2013):
pIC50: −log10 of the molar value.

Experiments:
Format in all cases: functional, cell-based
HeLa = assay: Cytotoxicity against human HeLa cells after 48 hrs by MTT assay
Summary of the method: (§1)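 Log-phase cells (40000–50000 cells/mL) grown in DMEM with 10% fetal calf serum (5% CO2, 37 °C) and exposed 48 h to five concentrations, 3–5 replicates. Read-out was MTT with absorbance at 570 nm; IC50 reported as mean ± SD of three independent experiments. Resistant A549 and HeLa sublines were made by stepwise paclitaxel selection; resistance index = IC50(resistant)/IC50(sensitive).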

[1] = Cytotoxicity against human QGY cells after 48 hrs by MTT assay; summary of the method: as §1
A549 = assay: Cytotoxicity against human A549 cells after 48 hrs by MTT assay; summary of the method: as §1
SW480 = assay: Cytotoxicity against human SW480 cells after 48 hrs by MTT assay; summary of the method: as §1
K562 = assay: Cytotoxicity against human K562 cells after 48 hrs by MTT assay; summary of the method: as §1

| Compound | pIC50 (HeLa; Homo sapiens, HeLa, 48 h) | pIC50 ([1]; Homo sapiens, QGY, 48 h) | pIC50 (A549; Homo sapiens, A549, 48 h) | pIC50 (SW480; Homo sapiens, SW480, 48 h) | pIC50 (K562; Homo sapiens, K562, 48 h) | pIC50 (SW480; sw480) | pIC50 (HeLa; hela) | pIC50 (A549; a549) | pIC50 ([1]; qgy) | pIC50 (K562; k562) |
| --- | --- | --- | --- | --- | --- | --- | --- | --- | --- | --- |
| CCOC(=O)[C@@]1(C(=O)NCc2ccc(C)cc2)C[C@H]1c1cc(OC)c(OC)c(OC)c1 | 4.71 | 4.58 | 4.77 | < 4.00 | < 4.00 | – | – | – | – | – |
| COc1cc([C@H]2C[C@]2(CO)C(=O)Nc2ccccc2)cc(OC)c1OC | < 4.00 | < 4.00 | < 4.00 | < 4.00 | < 4.00 | – | – | – | – | – |
| CCOC(=O)C1(C(=O)Nc2cccc([N+](=O)[O-])c2)CC1c1cc(OC)c(OC)c(OC)c1 (stereo in doubt; cis) | 4.23 | < 4.00 | 4.12 | – | < 4.00 | < 4.00 | – | – | – | – |
| COc1cc([C@H]2C[C@@]2(CO)C(=O)Nc2ccccc2)cc(OC)c1OC | < 4.00 | < 4.00 | < 4.00 | < 4.00 | < 4.00 | – | – | – | – | – |
| CCOC(=O)[C@@]1(C(=O)NCc2ccc(C)cc2)C[C@@H]1c1cc(OC)c(OC)c(OC)c1 | < 4.00 | < 4.00 | < 4.00 | < 4.00 | < 4.00 | – | – | – | – | – |
| CCOC(=O)C1(C(=O)NCCc2ccc(F)cc2)CC1c1cc(OC)c(OC)c(OC)c1 (trans isomer) | – | – | – | – | – | 4.39 | 4.46 | < 4.00 | – | – |
| COc1cc([C@H]2C[C@]2(CO)C(=O)NCc2ccc(C)cc2)cc(OC)c1OC | 4.24 | 4.25 | 4.22 | 4.03 | < 4.00 | – | – | – | – | – |
| CCOC(=O)C1(C(=O)NCCc2ccccc2F)CC1c1cc(OC)c(OC)c(OC)c1 (trans isomer) | – | – | – | – | – | 4.77 | < 4.00 | 4.51 | 4.33 | 4.10 |
| CCOC(=O)C1(C(=O)NCc2ccccc2)CC1c1cc(OC)c(OC)c(OC)c1 (cis isomer) | 4.33 | < 4.00 | 4.10 | 4.05 | < 4.00 | – | – | – | – | – |
| CCOC(=O)C1(C(=O)Nc2ccccc2Cl)CC1c1cc(OC)c(OC)c(OC)c1 (stereo in doubt; trans) | – | – | – | – | – | 4.18 | 4.12 | 4.73 | 4.31 | 4.85 |
| COc1cc([C@@H]2C[C@]2(CO)C(=O)NCc2ccc(C)cc2)cc(OC)c1OC | 4.76 | 4.60 | 4.98 | 4.57 | < 4.00 | – | – | – | – | – |
| CCOC(=O)C1(C(=O)Nc2ccccc2)CC1c1cc(OC)c(OC)c(OC)c1 (trans isomer) | – | – | – | – | – | < 4.00 | – | 4.31 | < 4.00 | – |
| CCOC(=O)[C@@]1(C(=O)Nc2ccccc2Cl)C[C@H]1c1cc(OC)c(OC)c(OC)c1 | 4.84 | 4.46 | 4.75 | 4.52 | < 4.00 | – | – | – | – | – |
| COc1cc([C@H]2C[C@]2(CO)C(=O)Nc2ccccc2Cl)cc(OC)c1OC | 4.34 | 4.39 | 4.44 | 4.40 | < 4.00 | – | – | – | – | – |
| CCOC(=O)C1(C(=O)Nc2ccccc2[N+](=O)[O-])CC1c1cc(OC)c(OC)c(OC)c1 (trans isomer) | – | – | – | – | – | 4.50 | 4.45 | 4.51 | < 4.00 | < 4.00 |
| COc1cc([C@@H]2C[C@@]2(CO)C(=O)NCc2ccc(C)cc2)cc(OC)c1OC | 4.39 | 4.23 | 4.33 | 4.12 | < 4.00 | – | – | – | – | – |
| CCOC(=O)C1(C(=O)NCCc2ccc(F)cc2)CC1c1cc(OC)c(OC)c(OC)c1 (cis isomer) | 4.24 | < 4.00 | – | 4.12 | < 4.00 | – | – | 4.31 | – | – |
| CCOC(=O)C1(C(=O)Nc2ccc(F)cc2)CC1c1cc(OC)c(OC)c(OC)c1 (trans isomer) | – | – | – | – | – | 4.38 | 4.43 | 4.55 | 4.44 | < 4.00 |
| CCOC(=O)C1(C(=O)Nc2cccc(Cl)c2)CC1c1cc(OC)c(OC)c(OC)c1 (stereo in doubt; trans) | – | – | – | – | – | 4.54 | < 4.00 | 4.34 | < 4.00 | < 4.00 |
| CCOC(=O)C1(C(=O)NCc2ccc(OC)cc2)CC1c1cc(OC)c(OC)c(OC)c1 (trans isomer) | – | – | – | – | – | – | – | 4.13 | – | – |
| CCOC(=O)C1(C(=O)NCCc2cccc(F)c2)CC1c1cc(OC)c(OC)c(OC)c1 (cis isomer) | – | – | 4.28 | – | 4.12 | 4.45 | 4.55 | – | 4.40 | – |
| COc1cc([C@@H]2C[C@@]2(CO)C(=O)Nc2ccccc2Cl)cc(OC)c1OC | 4.88 | 4.61 | 4.94 | 4.97 | 4.74 | – | – | – | – | – |
| CCOC(=O)[C@@]1(C(=O)Nc2ccccc2)C[C@@H]1c1cc(OC)c(OC)c(OC)c1 | < 4.00 | < 4.00 | < 4.00 | < 4.00 | < 4.00 | – | – | – | – | – |

| Compound | pIC50 (HeLa; Homo sapiens, HeLa, 48 h) | pIC50 ([1]; Homo sapiens, QGY, 48 h) | pIC50 (A549; Homo sapiens, A549, 48 h) | pIC50 (SW480; Homo sapiens, SW480, 48 h) | pIC50 (K562; Homo sapiens, K562, 48 h) | pIC50 (SW480; sw480) | pIC50 (HeLa; hela) | pIC50 (A549; a549) | pIC50 ([1]; qgy) | pIC50 (K562; k562) |
| --- | --- | --- | --- | --- | --- | --- | --- | --- | --- | --- |
| CCOC(=O)[C@]1(C(=O)Nc2ccccc2Cl)C[C@@H]1c1cc(OC)c(OC)c(OC)c1 | < 4.00 | 4.46 | 4.29 | < 4.00 | 4.71 | – | – | – | – | – |
| CCOC(=O)C1(C(=O)NCCc2ccccc2F)CC1c1cc(OC)c(OC)c(OC)c1 (cis isomer) | 4.24 | 4.47 | 4.56 | – | < 4.00 | 4.06 | – | – | – | – |
| CCOC(=O)C1(C(=O)NCc2ccc(C)cc2)CC1c1cc(OC)c(OC)c(OC)c1 (cis isomer) | 4.48 | – | 4.73 | – | < 4.00 | 4.54 | – | – | < 4.00 | – |
| O=c1[nH]cc(F)c(=O)[nH]1 [FLUOROURACIL] | 3.85 | 3.90 | 4.25 | 3.80 | 3.94 | – | – | – | – | – |
| CCOC(=O)[C@]1(C(=O)Nc2ccccc2)C[C@H]1c1cc(OC)c(OC)c(OC)c1 | < 4.00 | < 4.00 | 4.43 | < 4.00 | < 4.00 | – | – | – | – | – |
| CCOC(=O)C1(C(=O)NCc2ccccc2)CC1c1cc(OC)c(OC)c(OC)c1 (trans isomer) | – | – | – | – | – | < 4.00 | 4.12 | < 4.00 | – | – |
| CCOC(=O)C1(C(=O)Nc2cccc([N+](=O)[O-])c2)CC1c1cc(OC)c(OC)c(OC)c1 (stereo in doubt; trans) | – | – | – | – | – | 4.31 | < 4.00 | 4.10 | – | – |
| CCOC(=O)C1(C(=O)Nc2ccc(OC)cc2)CC1c1cc(OC)c(OC)c(OC)c1 (stereo in doubt) | – | – | – | – | – | < 4.00 | < 4.00 | < 4.00 | < 4.00 | – |
| COc1cc([C@@H]2C[C@@]2(CO)C(=O)Nc2ccccc2)cc(OC)c1OC | 4.06 | 4.44 | 4.36 | 4.11 | < 4.00 | – | – | – | – | – |
| CCOC(=O)C1(C(=O)NCc2ccc(F)cc2)CC1c1cc(OC)c(OC)c(OC)c1 (stereo in doubt) | 4.49 | 4.23 | 4.53 | 4.47 | 4.35 | – | – | – | – | – |
| CCOC(=O)C1(C(=O)Nc2ccccc2)CC1c1cc(OC)c(OC)c(OC)c1 (cis isomer) | < 4.00 | 4.23 | 4.50 | – | < 4.00 | 4.31 | – | – | – | – |
| CCOC(=O)C1(C(=O)NCCc2cccc(F)c2)CC1c1cc(OC)c(OC)c(OC)c1 (trans isomer) | – | – | – | – | – | 4.10 | 4.24 | 4.19 | < 4.00 | < 4.00 |
| COc1ccc(/C=C\c2cc(OC)c(OC)c(OC)c2)cc1O [COMBRETASTATIN A4] | 8.68 | 7.58 | 8.25 | 7.74 | 8.32 | – | – | – | – | – |
| CCOC(=O)[C@@]1(C(=O)Nc2ccccc2)C[C@H]1c1cc(OC)c(OC)c(OC)c1 | < 4.00 | 4.31 | 4.18 | < 4.00 | < 4.00 | – | – | – | – | – |
| CCOC(=O)C1(C(=O)Nc2ccccc2[N+](=O)[O-])CC1c1cc(OC)c(OC)c(OC)c1 (stereo in doubt) | 4.40 | 4.27 | 4.61 | 4.47 | 4.25 | – | – | – | – | – |
| CCOC(=O)C1(C(=O)NCc2ccc(C)cc2)CC1c1cc(OC)c(OC)c(OC)c1 (trans isomer) | – | – | – | – | – | < 4.00 | 4.59 | 4.67 | 4.42 | – |
| CCOC(=O)C1(C(=O)NCc2ccc(OC)cc2)CC1c1cc(OC)c(OC)c(OC)c1 (cis isomer) | < 4.00 | < 4.00 | < 4.00 | < 4.00 | < 4.00 | – | – | – | – | – |
| COc1cc([C@H]2C[C@@]2(CO)C(=O)Nc2ccccc2Cl)cc(OC)c1OC | < 4.00 | < 4.00 | < 4.00 | < 4.00 | < 4.00 | – | – | – | – | – |
| CCOC(=O)C1(C(=O)NCc2ccc(F)cc2)CC1c1cc(OC)c(OC)c(OC)c1 (trans isomer) | – | – | – | – | – | 4.55 | 4.56 | 4.47 | < 4.00 | 4.37 |
| CCOC(=O)C1(C(=O)Nc2cccc(Cl)c2)CC1c1cc(OC)c(OC)c(OC)c1 (stereo in doubt; cis) | – | – | 4.59 | 4.43 | 4.28 | – | 4.45 | – | 4.33 | – |
| CCOC(=O)[C@@]1(C(=O)Nc2ccccc2Cl)C[C@@H]1c1cc(OC)c(OC)c(OC)c1 | < 4.00 | < 4.00 | 4.54 | 4.33 | 4.31 | – | – | – | – | – |
| CCOC(=O)[C@]1(C(=O)Nc2ccccc2)C[C@@H]1c1cc(OC)c(OC)c(OC)c1 | < 4.00 | 4.42 | 4.67 | 4.50 | < 4.00 | – | – | – | – | – |
| CCOC(=O)C1(C(=O)Nc2ccccc2Cl)CC1c1cc(OC)c(OC)c(OC)c1 (stereo in doubt; cis) | – | 4.44 | 4.74 | – | – | 4.57 | 4.66 | – | – | 4.38 |
